ChEMBL document CHEMBL1130594, “Thalidomide analogs and PDE4 inhibition” (Bioorg Med Chem Lett, 1998)

Experiments:
[1] = target: T1, Phosphodiesterase 4 (Homo sapiens, UniProt P27815+Q08499+Q07343+Q08493); test: Inhibition of phosphodiesterase 4 from U937 cells; type: cell-based; details: u-937
[2] = test system: PBMC; test: Inhibition of LPS stimulated Tumor Necrosis Factor-alpha (TNF-alpha) release by human PBMC, cytotoxic at 10 and 100 uM; type: functional, cell-based
[3] = target: T1, Phosphodiesterase 4; test: Inhibition of PDE4 enzyme from U937 cells; type: cell-based; details: u-937
Method in brief: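 Crude PDE4 from U937 cells: lysate supernatant run on Sephacryl S-200, rolipram-sensitive fractions pooled. Assay in 50 mM Tris-HCl pH 7.5, 5 mM MgCl2, 1 µM cAMP (1% 3H-cAMP), varying inhibitor, <15% substrate consumed; 30 °C, 30 min. Boiled, snake-venom treated, AG1-X8 resin, aqueous phase counted. Duplicates, % of control; IC50 by variable-slope nonlinear regression, three independent experiments.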

[4] = test system: PBMC; test: (§1) Inhibition of LPS stimulated Tumor Necrosis Factor-alpha (TNF-alpha) release by human PBMC; type: functional, cell-based
[5] = test system: PBMC; test: as §1

Row | IC50 [1] | IC50 [3] | SMILES | IC50 [2] | IC50 [4] | IC50 [5]
1 | 4700 nM | – | COC(=O)CC(c1ccc(OC)c(OC)c1)N1C(=O)c2c(F)c(F)c(F)c(F)c2C1=O (configuration not stated) | 260 nM | – | –
2 | – | 130 nM | CCOc1cc(C(CC#N)N2C(=O)c3ccccc3C2=O)ccc1OC (configuration not stated) | – | 120 nM | –
3 | – | 1300 nM | COc1ccc(C(CC#N)N2C(=O)c3ccccc3C2=O)cc1OC (configuration not stated) | – | 1700 nM | –
4 | – | 350 nM | COc1ccc(C(CC#N)N2C(=O)c3ccccc3C2=O)cc1OC1CCCC1 (configuration not stated) | – | 1600 nM | –
5 | – | 2000 nM | CCOc1cc(C(CC(N)=O)N2C(=O)c3ccccc3C2=O)ccc1OC (configuration not stated) | – | 2700 nM | –
6 | – | 230 nM | CCOc1cc(C(CC(=O)OC)N2C(=O)c3ccccc3C2=O)ccc1OC (configuration not stated) | – | 700 nM | –
7 | – | 2500 nM | COC(=O)CC(c1ccc(OC)c(OC)c1)N1C(=O)c2ccccc2C1=O (configuration not stated) | – | 2900 nM | –
8 | 2200 nM | – | CCOc1cc(C(CC(=O)OC)N2C(=O)c3c(F)c(F)c(F)c(F)c3C2=O)ccc1OC (configuration not stated) | 380 nM | – | –
9 | – | 9400 nM | COc1ccc(C(CC(N)=O)N2C(=O)c3ccccc3C2=O)cc1OC (configuration not stated) | – | 13000 nM | –
10 | – | 1700 nM | COC(=O)CC(c1ccc(OC)c(OC2CCCC2)c1)N1C(=O)c2ccccc2C1=O (configuration not stated) | – | 1600 nM | –
11 | – | 740 nM | COC(=O)CC(c1ccc(OC)c(OC2CC3CCC2C3)c1)N1C(=O)c2ccccc2C1=O (configuration not stated) | – | 2400 nM | –
12 | – | 1100 nM | COc1ccc(C(CC(N)=O)N2C(=O)c3ccccc3C2=O)cc1OC1CCCC1 (configuration not stated) [CDC-801] | – | 2500 nM | –
13 | – | – | COc1ccc(C2CNC(=O)C2)cc1OC1CCCC1 (configuration not stated) [ROLIPRAM] | – | – | 150 nM
14 | – | > 500000 nM | O=C1CCC(N2C(=O)c3ccccc3C2=O)C(=O)N1 (configuration not stated) [THALIDOMIDE] | – | ~200000 nM | –
